Compound activity deposited in PubChem by Johns Hopkins Ion Channel Center.
In the library only some 3.7% were active in any assay of this set; here they are far more common.
KCNQ1 inh: blocks the human KCNQ1 potassium channel. P51787. CHO-K1 KCNQ1, FluxOR thallium flux fluorescence; stronger effect = higher value. B-score at 10 µM. 310,000 compounds, 1.3% hits. AID 2642;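 active means compounds whose thallium flux B-score, printed positive for inhibition, exceeds three library SD while starting fluorescence stays within three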;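 further: channel opened by potassium depolarization with thallium stimulus after 20 min compound exposure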
KCNQ1 pot: potentiates or activates the human KCNQ1 potassium channel; P51787; CHO-K1 KCNQ1, thallium flux FluxOR fluorescence; stronger effect = higher value; B-score at 10 µM; 310,000 compounds, 0.35% hits;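 active means fluorescence ratio B-score, a plate-corrected score, at least three library SD, with initial intensity B-score within 5 SD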
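System: CHO-K1 cells stably expressing KCNQ1 / Medium: assay buffer for compound exposure, DMSO matched across wells / Reagent: thallium- and potassium-containing depolarizing buffer / Compound: one concentration, matched DMSO / Incubation: 20 min compound pretreatment at room temperature / Measured by: kinetic FluxOR fluorescence, 10 s baseline plus 110 s post-stimulus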
hERG protect: shields human hERG channel from block by proarrhythmic agents; Q12809; CHO-hERG, FluxOR thallium flux, dofetilide IC70 present; activation (rescue from dofetilide block), less the hit threshold, % at 10 µM; 310,000 compounds, 0.51% hits; AID 1511;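 active means activation above the mean of controls blocked by dofetilide plus 5 SD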;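 further: thallium influx through hERG after potassium depolarization seen as dye fluorescence rise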
Kir21 inh: Kir2.1 (mouse) channel inhibition | P35561 | HEK293-Kir2.1, FluxOR thallium flux fluorescence; stronger effect = lower value | B-score at 10 µM | 310,000 compounds, 0.85% hits;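 active means fluorescence ratio B-score at or below minus 3 SD of library scores, with starting-brightness B-score within 2 SD, cut at about -4.2 in these data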;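 further: channel flux triggered by added potassium and thallium sulfate stimulus; B-score of peak minus minimum fluorescence over baseline after thallium stimulus; more negative B-score means stronger Kir2.1 block with less thallium influx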
KCNK9 inh: human KCNK9 channel inhibition; Q9NPC2; HEK293 KCNK9, FluxOR thallium flux fluorescence; stronger effect = lower value; B-score at 10 µM; 310,000 compounds, 1.2% hits; AID 488922;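 active means ratio B-score over 3 SD below the library mean, with starting fluorescence within 5 SD of its mean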;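 further: negative B-score means less thallium flux so channel inhibition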
KCNK3 inh: human KCNK3 channel inhibition, primary screen | B-score at 10 µM | AID 602410 | O14649 | 340,000 compounds, 0.84% hits | CHO-KCNK3 thallium flux, FluxOR fluorescence; stronger effect = lower value;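 active means B-score under library mean minus 4 SD, starting fluorescence ratio at most library mean plus 5 SD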;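 further: more negative B-score means stronger inhibition of thallium flux through KCNK3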
Target sequence (O14649 whole entry, looked up): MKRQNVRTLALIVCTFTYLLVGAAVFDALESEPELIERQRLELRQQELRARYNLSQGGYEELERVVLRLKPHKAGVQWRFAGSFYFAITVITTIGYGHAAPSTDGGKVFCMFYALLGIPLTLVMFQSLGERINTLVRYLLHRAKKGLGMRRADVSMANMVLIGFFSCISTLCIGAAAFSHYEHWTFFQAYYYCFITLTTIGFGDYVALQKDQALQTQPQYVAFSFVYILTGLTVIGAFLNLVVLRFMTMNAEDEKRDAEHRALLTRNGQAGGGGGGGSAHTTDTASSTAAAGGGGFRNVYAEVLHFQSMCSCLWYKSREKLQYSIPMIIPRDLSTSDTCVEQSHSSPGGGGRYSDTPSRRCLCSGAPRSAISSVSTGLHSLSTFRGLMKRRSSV
KCNK3 confirm: human KCNK3 channel inhibition, confirmation assay. shares compounds with KCNK3 inh. CHO-KCNK3 thallium flux, FluxOR fluorescence; 0% buffer, 100% carvedilol maximal block. ratio percent of control, % at 10 µM. 2,400 compounds, 99% hits;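 active means ratio percent of control, averaged over triplicates, above buffer control mean plus 5 SD, cut at about 64% in these data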;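 further: ratio is the fluorescence rise from min to max over baseline after thallium stimulus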
KCNK3 uninduced: KCNK3 inhibitor counter-screen hit in non-induced cells | AID 651747 | shares compounds with KCNK3 inh | thallium flux ratio (lower = more inhibition) at 10 µM | 2,400 compounds, 40% hits | non-induced KCNK3 parental cells, FluxOR thallium flux; stronger effect = lower value;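 active means thallium flux ratio, averaged over three wells, more than 5 SD below the buffer control mean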;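 further: host cells are CHO cells without KCNK3 induction; ratio is peak minus trough fluorescence over baseline then normalized to buffer controls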
Active calls of the source: *; i = inactive; . = not tested or not shown.

SMILES	KCNQ1 inh	KCNQ1 pot	hERG protect	Kir21 inh	KCNK9 inh	KCNK3 inh	KCNK3 confirm	KCNK3 uninduced
O=S(=O)(N1CCCCC1)N1CCN(c2cc(Cl)ccc2Cl)CC1	i	i	-4.3	-1.35	i	-9.16*	111.3*	i
O=C1OC(Sc2ccccc2)(c2ccccc2)c2ccccc21 (stereo not drawn)	.	.	.	.	.	i	.	.
O=[N+]([O-])c1ccc(C2=NN(CCO)C(=Nc3ccc(OC(F)(F)F)cc3)SC2)cc1	i	i	-9.1	0.99	i	-10.1*	131.0*	i
Clc1ccccc1C(c1ccccc1)(c1ccccc1)n1ccnc1	i	i	-14.2	-0.68	-17.9*	-11*	129.3*	0.133*
COc1cccc(CN(C)C(=O)c2cc(COc3ccc4ncccc4c3)on2)c1	i	i	-19.1	-1.89	i	-9.79*	120.3*	i
CC(=O)C1=C(C)NC(SCC(=O)c2ccc(Cl)c(Cl)c2)=C(C#N)C1c1ccco1 (stereo not drawn)	i	i	-4.2	-1.94	-7.79*	-11.4*	125.0*	0.156*
O=C(NNC(=O)C1CCC1)c1cccc(Cl)c1	.	.	.	.	.	i	.	.
COc1cc(Nc2nc3ccccc3nc2NS(=O)(=O)c2ccc([N+](=O)[O-])cc2)cc(OC)c1OC	10*	i	-13.2	2.39	i	-12.2*	129.3*	0.123*
Cc1ccc(C)c(N2CCN(S(=O)(=O)c3ccc4c(c3)NC(=O)CS4)CC2)c1	i	i	-1.1	-0.87	i	-9.42*	85.0*	i
CCC(CC)C(=O)Nc1cccc(C(=O)Nc2ccc3c(c2)OCO3)c1	i	i	-15.2	1.26	-7.58*	-11.9*	91.7*	i
Cc1ccccc1CC(=O)c1ccc(O)c(C)c1O	i	i	-12.1	-0.64	i	-12.7*	115.0*	0.154*
O=C(c1cc(-c2ccccc2)nn1-c1ccccc1)N1CCN(S(=O)(=O)c2cccc(F)c2)CC1	i	i	-9.3	0.02	i	i	.	.
COc1ccc(N(CC(=O)NCCSCc2ccco2)S(=O)(=O)c2ccccc2)cc1Cl	i	i	-3.1	-1.92	i	-10.1*	106.0*	i
NS(=O)(=O)c1ccc(NC(=O)CN2CCN(S(=O)(=O)c3cccs3)CC2)cc1	.	.	.	.	.	i	.	.
Cc1ccc(C(=O)NCC(=O)OCC(=O)Nc2cc(S(=O)(=O)N3CCOCC3)ccc2Cl)s1	.	.	.	.	.	i	.	.
Cn1c2ccccc2c2nnc(SCC(=O)Nc3cccc(O)c3)nc21	i	i	-6.8	1.01	i	i	.	.
COc1ccc(-c2noc(N3CCC(C(=O)NCCCN4CCCC(C)C4)CC3)n2)cc1 (stereo not drawn)	i	i	-13.0	-1.63	i	i	.	.
COc1cccc(C(=O)NCCSCc2ccccc2Cl)c1	i	i	-16.0	-1.67	i	-9.81*	98.7*	i
N#Cc1nc(-c2ccco2)oc1N1CCN(c2ccccc2)CC1	i	i	-5.0	-0.09	i	-10.6*	119.0*	i
COc1ccccc1-c1ccc(SCc2ccc(F)cc2)nn1	i	i	-12.0	-0.38	i	i	.	.
COc1ccc(-n2c(Cc3ccccc3)nnc2SCC(=O)N2CCCc3ccccc32)cc1	i	i	-2.9	-2.9	i	-12.5*	86.7*	i
COc1ccccc1CCNC(=O)C(=O)NCC1OCCN1S(=O)(=O)c1ccc([N+](=O)[O-])cc1 (stereo not drawn)	i	i	-8.7	-1.78	i	i	.	.
CC[C@@]1(C(=O)OC)N[C@H](CN(C)C(=O)COC)[C@@H]2C(=O)N(C)C(=O)[C@@H]21	.	.	.	.	.	i	.	.
CCCn1c(N)c(N(CCOC)C(=O)c2c(CC)noc2C)c(=O)[nH]c1=O	.	.	.	.	.	i	.	.
COc1ccc(CCNC(=O)CSc2nnc3ccc(-c4ccccn4)nn23)cc1OC	i	i	-17.0	2.87	i	i	.	.
SMILES	KCNQ1 inh	KCNQ1 pot	hERG protect	Kir21 inh	KCNK9 inh	KCNK3 inh	KCNK3 confirm	KCNK3 uninduced
Cc1cc2oc(=O)cc(CN(C)Cc3cccc(F)c3)c2cc1Cl	i	i	-11.4	-1.93	i	-10.9*	99.7*	i
O=C(O)c1cccc(NS(=O)(=O)c2ccc(C3CCCCC3)cc2)c1	i	i	-9.9	0.09	i	i	.	.
COc1ccc(N=C2SCC(c3ccc([N+](=O)[O-])cc3)=NN2CCO)cc1	i	i	-6.2	-1.05	i	i	.	.
CCn1c2ccccc2c2cc(NC(=O)c3ccco3)ccc21	i	i	-4.0	0.23	i	-9.45*	114.3*	i
CC1CCCN(Cc2ccc(OCc3ccccc3)cc2)C1 (stereo not drawn)	i	i	-8.6	2.2	i	i	.	.
O=C(CN1C(=O)NC2(CCCC2)C1=O)Nc1cc(Cl)ccc1N1CCCCC1	i	i	-12.6	-1.43	i	i	.	.
CCNC(=S)NNC(=O)c1cc(-c2cccnc2)nc2ccccc12	i	i	-10.5	1.6	i	i	.	.
COc1ccc(NC(=O)c2cccc(OC(F)F)c2)cc1Cl	i	i	-7.5	-0.43	i	i	.	.
CC1CC(C)(C)N(C(=O)CSc2ccc(-c3ccc(F)cc3)nn2)c2ccccc21 (stereo not drawn)	7*	i	-9.5	-0.7	i	-11.5*	111.7*	0.154*
COc1ccc(CCNC(=O)CCc2ccc(OC)cc2)cc1	i	i	0.7	-2.24	i	i	.	.
Cc1cccc(C(CC(=O)NCc2ccco2)c2ccccc2)c1O (stereo not drawn)	i	i	-18.1	0.01	i	-9.03*	110.3*	i
CC(C)(C)c1nc(SCC(=O)N2CCCC2)c2ccccc2n1	i	i	-7.6	-0.86	i	i	.	.
CCc1cccc(OCC(=O)Nc2ccccc2N2CCCC2)c1	i	i	-10.1	-0.31	i	-9.11*	119.7*	0.158*
O=C(NNC(=S)Nc1ccc(F)cc1)C1[C@H]2CCCC[C@@H]12 (stereo partly drawn)	i	i	-1.9	0.06	i	i	.	.
COc1cc(/C=C(/C#N)C(=O)NC(C)c2ccccc2)cc(OC)c1O (stereo not drawn)	i	i	-8.3	-1.18	i	i	.	.
S=C(NCCc1ccccc1)Nc1ccc(Nc2ccccc2)cc1	i	i	-6.8	-0.03	i	-9.3*	126.0*	0.133*
COCCN(CCOC)S(=O)(=O)c1ccc(C(=O)Nc2ccc(S(=O)(=O)Nc3nccc(C)n3)cc2)cc1	i	i	-1.2	1.25	i	-8.94*	70.3*	i
